High-throughput results: PubChem BioAssay, several laboratories
Most compounds without a hit are left out; they make up all but 2.4% or so of the library.
HTRA1 inh: HTRA1 serine protease inhibitors, primary screen, biochemical, fluorescence polarization, HTS; Q92743; recombinant HTRA1, FP-rhodamine activity-based probe; inhibition, % at 5.96 µM; hit rate 0.5% among 340,000; in the data active means inhibition above about 36%
PRMT1 inh: PRMT1 methyltransferase inhibitors, primary screen, biochemical, fluorescence polarization. recombinant PRMT1, activity-based probe fluorescence polarization. inhibition, % at 2.79 µM. hit rate 1.3% among 370,000. Protein arginine N-methyltransferase 1 (Homo sapiens), Q99873. AID 652257, 2013;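 active means inhibition above about 21% made by adding two undisclosed values, limit read from the data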
Target sequence (Q99873 whole entry, looked up): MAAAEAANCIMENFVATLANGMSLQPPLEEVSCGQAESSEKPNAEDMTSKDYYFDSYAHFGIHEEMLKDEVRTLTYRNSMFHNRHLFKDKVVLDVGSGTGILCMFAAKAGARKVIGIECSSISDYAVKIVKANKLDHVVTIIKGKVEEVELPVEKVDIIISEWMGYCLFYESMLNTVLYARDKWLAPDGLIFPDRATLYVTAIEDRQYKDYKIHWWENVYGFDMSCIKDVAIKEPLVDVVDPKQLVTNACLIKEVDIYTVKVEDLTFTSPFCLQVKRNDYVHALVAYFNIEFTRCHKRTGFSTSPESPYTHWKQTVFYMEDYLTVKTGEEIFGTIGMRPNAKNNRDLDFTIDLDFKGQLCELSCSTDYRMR
JMJD2C inh: inhibitors of GASC-1 histone demethylase, primary screen, biochemical, fluorescence, DELFIA europium; Lysine-specific demethylase 4C (Homo sapiens), Q9H3R0; GST-JMJD2C(1-420) H3K9me3 demethylation; inhibition, % at 2.35 µM; hit rate 0.069% among 330,000; AID 2099, 2009;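 active means more than half of a compound's replicate wells show inhibition beyond 50%, single wells judged on their own value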;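 further: signal counts dimethyl H3K9 product captured on neutravidin plate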
SIAE inh: human SIAE inhibitors, primary screen, biochemical, fluorescence polarization, FP-Rh probe, 1536-well HTS | Sialate O-acetylesterase (Homo sapiens), Q9HAT2 | SIAE FP-Rh probe binding | inhibition, % at 9.66 µM | hit rate 0.69% among 370,000 | AID 1053197, 2014;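 active means inhibition above a cutoff: mean of compounds within the control limits plus 3 SD of those, cut at about 17% in these data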
mABHD4 FP: ABHD4 inhibitors, primary screen, biochemical, fluorescence polarization, mouse; hit rate 0.54% among 370,000; inhibition, % at 8.92 µM; (Lyso)-N-acylphosphatidylethanolamine lipase (Mus musculus), Q8VD66; purified mABHD4, FP-Rh probe fluorescence polarization;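 active means inhibition exceeding the mean over every tested compound plus 3 SD, cut at about 30% in these data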
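system = mouse ABHD4 enzyme, wild type | medium = HEPES pH 7.0, NaCl, Pluronic buffer | also added = FP-Rh probe | incubation = Enzyme–compound pre-incubation 45 min, then probe 60 min, both 25 °C | technique = fluorescence polarization, excitation 525 nm, emission 598 nm, BODIPY TMR filters | controls = S159A mutant high control, sample median low control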
HTRA1 inh conf: HTRA1 protease inhibitors, retest, confirmation, biochemical, fluorescence polarization; recombinant HTRA1, FP-rhodamine activity-based probe; shares compounds with HTRA1 inh; hit rate 66% among 1,600; inhibition, % at 5.96 µM;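 active means mean inhibition over three repeats above a set limit taken from the earlier primary screen, cut at about 37% in these data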;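 further: inhibitors block probe binding so polarization drops and inhibition rises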
A number is an active result; i = inactive; nt = not tested or not shown.

SMILES | HTRA1 inh | PRMT1 inh | JMJD2C inh | SIAE inh | mABHD4 FP | HTRA1 inh conf
Cc1nnsc1C(=O)N/N=C/c1ccc2ccccc2c1O | 41 | i | i | i | i | 55
CCN(CC)CCn1c(=N)n(CCOc2ccccc2)c2ccccc21 | i | i | i | i | i | nt
COc1ccc(C(c2nnnn2C(C)(C)C)N2CCN(c3nc4ccccc4s3)CC2)cc1OC (stereo not drawn) | i | i | i | i | i | nt
N#CCc1ccc(-c2cccc3nccn23)cc1 | nt | i | nt | i | i | nt
Cc1ccnc(Nc2nc(-c3ccc(O)cc3O)cs2)c1 | 37 | i | i | i | i | 44
O=C(O)COc1ccccc1/C=C1\SC(=S)N(NC(=O)c2ccccc2O)C1=O | i | i | i | i | i | nt
O=C(OCc1ccccc1)C1CCCN1C(=O)c1cccs1 (stereo not drawn) | i | i | i | i | i | nt
CC(=O)NC(c1cc(Cl)c2cccnc2c1O)C(C)C (stereo not drawn) | 53 | i | i | i | i | 72
[O-][n+]1cccc2c(Br)cc(Br)c(O)c21 | 72 | i | i | i | i | 41
CC(C)N1CCCCC(NC(=O)c2c(F)cccc2F)C1=O (stereo not drawn) | nt | i | nt | i | i | nt
O=C(/C=C/c1ccc(O)c(O)c1)OCCc1ccccc1 | 64 | i | i | i | i | 71
CCCC(=O)NC(c1ccccc1)c1ccc2cccnc2c1O (stereo not drawn) | 47 | i | i | i | i | 45
CCOc1ccc2c(ccc(/C=C/c3cc(C)c4cccnc4c3O)[n+]2C)c1 | 64 | nt | nt | nt | nt | 90
O=C(C1CC1)C1(C(=O)N2CCOCC2)CC(c2ccccn2)=NO1 (stereo not drawn) | nt | i | nt | i | i | nt
CC1CCCCC12NC(=O)N(CC(=O)N1CCN(S(=O)(=O)c3ccc(Cl)s3)CC1)C2=O (stereo not drawn) | i | i | nt | i | i | nt
CCCCC(=O)NC(c1ccc(C(C)C)cc1)c1ccc2cccnc2c1O (stereo not drawn) | 56 | i | i | i | i | 53
N=C(N)c1ccc(N=Nc2c(O)ccc3c2[nH]c2ccccc23)cc1 | 85 | i | nt | i | 47 | 61
COc1ccccc1C(=O)Nc1ccccc1SC(=O)c1ccccc1OC | i | 52 | i | i | i | nt
Cc1ccc(/C=C/C(=O)c2ccccc(=O)c2O)c(C)c1 | 53 | i | i | i | i | 45
CC(=O)Nc1ccc2ccccc2c1 | i | nt | i | nt | nt | nt
Cc1ccc(/C(O)=C2\C(=O)C(=O)N(c3cc(C)on3)C2c2cccc(Br)c2)cc1 (stereo not drawn) | i | i | i | i | i | nt
Cc1cc(C)nc(NC(N)=NC(C)c2ccccc2)n1 (stereo not drawn) | nt | i | 51 | i | i | nt
Cc1cc(C)cc(C(=O)Nc2ccc(N3CCCC3)cc2)c1 | 39 | i | i | i | i | i
CCC1Oc2ccc(C)cc2N(CC(=O)NC2CCCCC2)C1=O (stereo not drawn) | i | i | i | i | i | nt
CC(OC(=O)c1c2c(nc3ccccc13)/C(=C\c1ccc3c(c1)OCO3)CCC2)C(=O)Nc1ccc(S(N)(=O)=O)cc1 (stereo not drawn) | i | nt | nt | nt | nt | nt
SMILES | HTRA1 inh | PRMT1 inh | JMJD2C inh | SIAE inh | mABHD4 FP | HTRA1 inh conf
COc1ccc(CCNC2=C(Cl)C(=O)N(CCc3ccccc3)C2=O)cc1OC | i | i | i | i | i | nt
O=C(CCc1ccccc1)NC(c1cccs1)c1cc(Cl)c2cccnc2c1O (stereo not drawn) | 49 | i | i | i | i | 54
COC(=O)C(CC(=O)c1ccc(Br)cc1)n1cccn1 (stereo not drawn) | i | 22 | i | i | i | nt
N#CC(C#N)=C(N)/C(C#N)=C/c1cc(O)c(O)c(O)c1 | i | i | nt | i | 33 | nt
CCC(=O)OCOc1ccc(/C=C2/CCC(CN(C)C)C2=O)cc1 (stereo not drawn) | i | 37 | nt | i | i | nt
c1ccc(N=Nc2ccc3cccccc2-3)cc1 | 53 | i | i | i | i | 64
O=C(N/N=C/c1ccc(N2CCOCC2)o1)c1ccccc1[N+](=O)[O-] | i | i | i | i | i | nt
COc1ccc(S[C@]2(C(=O)N3CCN(C(C)=O)CC3)CC(=O)N(C(=O)Nc3ccc(C)c(Cl)c3)[C@@H]2c2ccc(OC)cc2)cc1 | nt | i | nt | i | i | nt
COc1ccccc1N1C(=O)c2cccc3c(C(=O)O)ccc(c23)C1=O | i | i | i | i | i | nt
CCCCC(=O)NC(c1ccccc1)c1ccc2cccnc2c1O (stereo not drawn) | 39 | i | i | i | i | 57
COc1ccc(CN2CCC(C(=O)Nc3ccc(Oc4cccnc4)cc3)CC2)c(C)c1C | i | i | i | i | i | nt
CCn1c2ccccc2c2cc(NC(=O)c3cc4c(C)nn(-c5ccccc5)c4s3)ccc21 | nt | i | nt | i | i | nt
N#Cc1c(N)n[nH]c1-c1cc2c([nH]1)CCCC2 | i | i | i | i | i | nt
N#Cc1c(N)[nH]c2ccc(Sc3ccccc3)cc12 | 41 | i | nt | i | i | i
Cc1ccccc1Oc1ccc2c(c1)[C@@H]1C[C@H](N(C)C(=O)c3cccnc3)[C@H]([C@H](C)O)C(=O)N1CC2 | i | i | nt | i | i | nt
CCCN(CCC)Cc1c(C(=O)N/N=C/c2ccoc2)nnn1-c1nonc1N | i | i | i | i | i | nt
CCCCN1CC(=O)N2[C@H](C[C@@]3(C)c4ccccc4N(S(=O)(=O)c4ccccc4)[C@@H]23)C1=O | nt | i | nt | i | i | nt
Cc1cc(C)cc(C(=O)OCCN(C)C2CN(Cc3cn(Cc4ccccc4C(F)(F)F)nn3)S(=O)(=O)C2)c1 (stereo not drawn) | nt | i | nt | i | i | nt
O=C(O)c1cccc(Cn2c(Cl)c(/C=N/NC(=O)c3cc4ccccc4cc3O)sc2=O)c1 | 50 | i | i | i | i | 55
COc1cc(/C=N/Nc2cccc(C)c2)cc(Br)c1O | 38 | i | nt | i | i | i
COC(=O)C1=C(C(=O)OC)SC(=C2C(=S)C(C)(C)N(C(=O)C(C)C)c3ccccc32)S1 | i | i | i | i | i | nt
CCCCN(C)CCn1c(=S)[nH]c2ccc(N3CCOCC3)cc2c1=O | i | 24 | i | i | i | nt
Cc1ccc(-n2ccnc(SCC(=O)NC3CCCC3)c2=O)cc1F | i | i | i | i | i | nt
Cc1ccc(NC(=S)N/N=C/c2ccc([N+](=O)[O-])s2)cc1 | 59 | i | i | i | i | 59
COC(=O)[C@]12C[C@H](CC(=O)N3CCSCC3)C(=O)N(Cc3ccco3)C1=C[C@H](COCc1ccccc1)O[C@@H]2C | nt | i | nt | i | i | nt
COCCn1c(C)cc(C(=O)CSc2nc3ccccc3c(=O)[nH]2)c1C | i | i | i | i | i | nt
CC(=O)NC(c1cc(Cl)c2ccccc2c1O)C(C)C (stereo not drawn) | i | i | i | i | i | nt
COc1ccccc1NC(=S)c1ccccc1 | i | 23 | i | i | i | nt
CC(C)=CCOc1ccc2c(C)c(CCC(=O)N3C[C@H]4C[C@@H](C3)c3cccc(=O)n3C4)c(=O)oc2c1C | nt | i | nt | i | i | nt
